Source: ChEMBL document CHEMBL4513216, “Probing the Open Global Health Chemical Diversity Library for Multistage-Active Starting Points for Next-Generation Antimalarials” (ACS Infect Dis, 2020)

Assay: Toxicity liver stage against HepG2, at 10uM
Assay type: cell-based
Parameters: test concentration 10 uM, cell line HepG2-A16-CD81EGFP
Conditions: human, HepG2-A16-CD81EGFP cells; read-out: INHIBITION
Procedure, shortened: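 Uninfected HepG2-A16-CD81EGFP cells, 3 × 10^3 per well, 1536-well, plated on prespotted compound at 10 μM final, parasite-free screening media added to match infected plates; puromycin 10 μM positive, DMSO 0.5% negative; run in parallel with 48 h PbLuc assay at 37 °C, 5% CO2; viability by CellTiter-Glo luminescence, normalized to controls.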

Structure (SMILES) | cytotoxicity at 10 µM [%]
Cc1cc2ncn(C(=O)N3CCCCC3)c2cc1C | 10.3
O=C1CO[C@H](c2ccc(NS(=O)(=O)c3ccccc3)cc2)[C@@H](CO)N1 | 2.17
c1cnc2c(c1)nc1n2[C@@H](CNC2CCOCC2)COC1 | -4.8
c1cn2c(n1)CO[C@@H](CNCc1ccc3c(c1)OCO3)C2 | 2
CC(=O)N1C[C@@H](F)[C@@H](OCc2nc3ccccc3o2)C1 | -1.34
O=C(O)Cn1ccc(=O)c2ccccc21 | -9.24
CSCCC(Nc1nc(C)cc(C)n1)C(=O)NC1CC1 (configuration not stated) | -15.3
O=C(NCCc1ccccn1)c1n[nH]c2c1CCC2 | -3.81
CC(C)CNC(=O)N1C[C@@H]2CCCN[C@@H]2C1 | 5
CC(=O)N1CCC2(C1)CN(S(=O)(=O)c1ccccc1)C2 | 3.82
O=C1NCCO[C@H]2CN(C(=O)CCc3ccccc3Cl)CC[C@@H]12 | 1.96
O=c1ccc2c(n1Cc1ccncc1)CCN(C1CCOC1)CC2 (configuration not stated) | -1.31
COCC1CN(CC2CCOCC2)Cc2cn(CC3CCCC3)nc21 (configuration not stated) | 5.19
Cc1ncnc2c1CCN(C(=O)c1ccoc1)CC2 | 6.73
Cc1sc(NC(=O)CN(C)S(C)(=O)=O)c(C#N)c1C | 4.7
CC1CCN(C(=O)c2ccn(COc3ccccc3)n2)CC1 | -0.107
CN(C)C(=O)CNC(=O)CCn1ncc2c(Cl)cccc21 | -4.84
CS(=O)(=O)c1cnc(N2CCCC2)nc1C1CCN(C(=O)C2CC2)CC1 | 1.45
O=C(c1cscn1)N1CCc2[nH]nc(Nc3ccccc3)c2C1 | 7.82
CC(C)(NC(=O)Cc1ccccc1F)C(=O)O | 3.13
CC(C)c1nc(O)c2nnn(C[C@@H]3CCCN(Cc4ccsc4)C3)c2n1 | -4.6

Structure (SMILES) | cytotoxicity at 10 µM [%]
CC(C)NC(=O)C1CCc2nnc(C(C)(C)C)n21 (configuration not stated) | 2.74
Cc1cc(C)c(CNC(=O)NC2CCN(C(=O)C(C)C)CC2)c(C)c1 | 9.46
Cc1cccc(NC(=O)N2CCC(CO)(Nc3ccccc3)CC2)c1 | 0.045
CC(C)(CO)N1CCN(S(=O)(=O)CCCF)CC1 | -4.3
CC(C#N)CNC(=O)Nc1ccc(Br)cc1 (configuration not stated) | 1.44
CCOc1ccc(NCc2cnc(N3CCN(C)CC3)nc2)cn1 | -0.512
O=C(NCCN1CCCCCC1=O)Nc1cccnc1-n1cccn1 | -1.73
CCC(NC(=O)c1ccc(COC)o1)c1nc(C(F)(F)F)cs1 (configuration not stated) | 2.91
CNC(=O)CN1CCC(CN(C)Cc2ccc(C)cc2C)CC1 | 4
COC(=O)CCN(CC1CCCO1)C(=O)CCc1ccc(OC)cc1 (configuration not stated) | 7.39
Cc1ccccc1C(NC(=O)NCC1(O)CCC1)C1CC1 (configuration not stated) | -3.03
CC(=O)NC1(C(=O)N2CCCN(c3cccnn3)CC2)CCCCC1 | 8.15
Cc1nc(CN2CCN(C(=O)C(C(C)C)n3cncn3)CC2)cs1 (configuration not stated) | -1.29
COc1ccc(OCCN(C)C(=O)c2ccc(OC)cc2O)cc1 | -143
O=S(=O)(Nc1cn[nH]c1)c1ccc(Br)c(F)c1 | 0.462
NC(=O)CCN1C(=O)CC(Cc2ccc(F)cc2)C1=O (configuration not stated) | -4.89
N#CC(NC(=O)CCC(=O)NC1CCCC1)c1ccc(F)cc1F (configuration not stated) | 6.75
OCC(O)CSCc1ccc(F)cc1Cl (configuration not stated) | -138
Cc1cnn(-c2ccc(C(=O)N3CCN(C)CC3C)cc2)c1 (configuration not stated) | 5.16
CCCc1nc(CNC2(c3nccs3)CCCC2)cs1 | 2.63
CN(Cc1nnc(-c2cccs2)o1)C(C(N)=O)c1cccc(F)c1 (configuration not stated) | 13.7

Structure (SMILES) | cytotoxicity at 10 µM [%]
CC(C)C1CN(C(=O)Nc2cnn(CC(F)F)c2)CCO1 (configuration not stated) | 8.52
O=S(=O)(CC1CCCO1)Nc1cc(Cl)ccc1-n1cccn1 (configuration not stated) | 3.55
CC(C)(C)C(=O)NCCC(=O)NS(=O)(=O)c1ccc2c(c1)OCCO2 | -3.81
Cc1ccccc1CS(=O)(=O)CC(=O)NCc1ccccc1F | -6
O=C(CC1CN(Cc2ccccc2)CCO1)NC1CCCC1 (configuration not stated) | -0.394
O=C1CCCCN1CCc1nc(C2(c3ccc(F)cc3)CCOC2)no1 (configuration not stated) | 3.82
CC(=O)NCCNC(=O)C(c1ccccc1C)N(C)C (configuration not stated) | 10.6
CC(C)N(CCO)C(=O)c1cc(COc2ccc3c(c2)CCCC3)on1 | -135
COc1ccc(C(=O)N2C[C@@H](O)[C@H](NCCc3ncccc3C)C2)cc1 | -3.71
O=C(CCCN1CCCCC1)N1CCN(C(=O)c2nc[nH]n2)CC1 | 7.81
O=C(O)CCc1cc2n(n1)CCN(Cc1ccc3[nH]ccc3c1)C2 | -2.32
C[C@H](N)C(=O)N1CCC(c2[nH]ncc2-c2ccccc2)CC1 | 2.4
CCN(Cc1cnn(C)c1)C[C@H]1CC[C@@H](Cc2cccc(C#N)c2)O1 | 0.194
COc1ccccc1NC(=O)c1cc2c([nH]c1=O)CCCC2=O | -4.14
COCCCNC(=O)CN(C)C(=O)c1cc(Cl)ccc1O | -1.84
CC(C)c1nc(CN2CCOC(Cn3cncn3)C2)no1 (configuration not stated) | 1.01
COc1cc(CNC(=O)N(Cc2ccc(F)cc2F)C2CC2)ccn1 | -9.17
CCCN(C)CCC(=O)N1CCCC1Cn1cccn1 (configuration not stated) | -16.9
CC(NC(=O)N1CCN(c2nccs2)CC1)c1nncn1C (configuration not stated) | -13.1
Cc1cnn(CCNCc2ccccc2OCc2ccncc2)c1 | -16.1
Cc1cnn(CCNCc2ccccc2OCc2ccccn2)c1 | 3.03

Structure (SMILES) | cytotoxicity at 10 µM [%]
Cc1ccc(F)c(C(=O)N2CCC(Nc3ccc(C)nn3)CC2)c1 | -3.78
CCOc1ccccc1OC1CCN(C(=O)c2ccc(=O)[nH]n2)CC1 | -8.7
Cc1cc(C(=O)N2CCc3nnc(N)cc3C2)c(C)n1C1CC1 | -3.71
COc1c(CNCc2ccc(CN(C)C)cc2)c(C)nn1C | 3.87
CC(CN1CCOCC1)n1cncc1-c1ccc2c(c1)CCCN2C (configuration not stated) | 12.3
CC(C)CN1CCC2(CCCNC2)C1=O (configuration not stated) | -0.184
CCOc1ccc(CN[C@@H]2COC[C@H]2c2ccc(F)cc2)cc1 | 17.1
O=C(CN1CCCCC1)N1CCC(c2cc(=O)n3c(n2)CCCCC3)C1 (configuration not stated) | -32.5
O=S(=O)(NC[C@]12COC[C@H]1CN(c1ncc(F)cn1)C2)C1CC1 | -128
Cc1cnc(N2CC[C@@H]3CN(Cc4ccncc4)CCO[C@@H]3C2)nc1 | 3.23
c1cnc(N2CCO[C@H]3CN(Cc4cc[nH]n4)C[C@H]32)cn1 | 9.07
CNC(=O)C1CNCCN1C(=O)c1ccc(C(F)(F)F)nc1C (configuration not stated) | -4.7
O=C(c1nc2c(o1)CN(CC1CCC1)C2)N1CCCC1 | -131
CNC(=O)[C@H]1C[C@@H]2CN(S(=O)(=O)Cc3ccccc3)C[C@@H]2N1C | -5.06
CN(C)C(=O)N[C@@H]1CN(Cc2ccc3c(c2)OCO3)[C@@H]2CCCO[C@@H]21 | -6.93
O=C(C1CC1)N1CC2(CCN(CC3CC3)CC2)c2cc(F)ccc21 | 0.64
COCCN1C[C@@H]2CCCO[C@@H]2[C@H](N(C)Cc2ccco2)C1 | -0.388
CNc1nc2cn(CCc3ccc(Cl)cc3)c(=O)c-2c[nH]1 | 5.2
Cc1nnsc1CN1C[C@@H]2CC[C@H]1CN(Cc1ccccn1)C2 | -3.56
